Compound activity (PubChem BioAssay)
GSIS activator: primary screen for activators of insulin secretion dependent on glucose, INS-1E cells, GLuc reporter luminescence. AID 743287. INS-1E GLuc reporter insulin secretion, 2-3 h. 0.61% of 370,000 active. activation, % at 16.6 µM;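 active = lowest replicate activation of at least 40%, so every replicate reaches that level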;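 also: 0% = median of neutral control wells and 100% = median of IBMX positive control wells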
HIV Env fusion: HIV envelope-mediated fusion inhibition; 1.1% of 360,000 active; HeLa-JRFL Env/CEM21 cell fusion, luciferase; inhibition, % at 12.3 µM;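 active = mean replicate inhibition score of at least 50 and every replicate individually at or above 50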;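 also: 0% = plate neutral controls and 100% = maraviroc near 300 nM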
Rtt109 Vps75: blocks Candida albicans Rtt109/Vps75 acetyltransferase activity. AID 540336. 0.16% of 330,000 active. inhibition, % at 34.9 µM. Q5AAJ8. purified Rtt109/Vps75, ThioGlo CoA-SH fluorescence, 4 h;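 active = inhibition of at least 50% in every replicate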
Cneo AK release: causes C. neoformans cell lysis; adenylate kinase release luminescence, 4 h; normalised: neutral wells 0, clomiphene wells 100; lysis activity, % at 15 µM; 0.2% of 360,000 active;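 active = mean lysis activity across replicates of at least 80%, whatever share of replicates individually reach that level; inactive = mean lysis activity below 80%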
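Test system: log-phase Cryptococcus neoformans yeast cells. Input: 5 × 10^6 yeast cells/mL. Medium: fresh YPD growth medium. Doses: single dose. Incubation: static 4 h at 37 °C with compound, 1 h detection. Measured by: luminescent adenylate kinase detection reagent. Read-out: signal increase indicating cell lysis. Benchmarks: Clomiphene.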
dFosB activator: mouse delta FosB homodimer activation | AID 493131 | activation, % at 25 µM | P13346 | 0.99% of 340,000 active | purified delta FosB, TAMRA-CDK5 oligo fluorescence polarization; percent of positive-control signal above neutral wells;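 active = mean activation above about 17%, with every replicate also reaching it, limit read from the data, passing the limit was not always enough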
Target sequence (P13346 whole entry, looked up): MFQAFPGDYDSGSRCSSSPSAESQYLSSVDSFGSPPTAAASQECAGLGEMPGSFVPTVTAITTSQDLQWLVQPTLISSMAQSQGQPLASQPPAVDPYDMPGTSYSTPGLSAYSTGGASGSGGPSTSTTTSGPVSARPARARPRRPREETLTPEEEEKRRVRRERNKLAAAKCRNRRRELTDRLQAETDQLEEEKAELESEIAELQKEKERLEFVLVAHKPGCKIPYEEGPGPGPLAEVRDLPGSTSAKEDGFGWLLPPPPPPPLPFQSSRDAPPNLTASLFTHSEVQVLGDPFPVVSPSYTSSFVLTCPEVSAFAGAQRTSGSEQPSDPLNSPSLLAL
miR-122 sensor: blocks miR-122 activity in Huh7 sensor cells; activation (reporter increase), % at 12.5 µM; 0.3% of 340,000 active; Huh7 miR-122 Renilla luciferase sensor, 48 h; neutral wells = 0, positive control = 100; AID 602342;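 active = mean replicate activation score at least 90 and every replicate individually at or above 90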;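 also: higher luciferase means less miR-122 activity so hits act as miR-122 inhibitors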
* marks the source's active call; other numbers are inactive results; ? = inconclusive; / = no result shown; [ ] = remark or other dose. In the library only some 2.4% were active in any assay of this set; here they are far more common.

SMILES	GSIS activator	HIV Env fusion	Rtt109 Vps75	Cneo AK release	dFosB activator	miR-122 sensor
CS(=O)(=O)c1ccc(C(=O)OCc2nnc(-c3ccccc3)o2)cc1[N+](=O)[O-]	71*	-273	10	/	-3	/
CO[C@H]1CN(C)C(=O)c2ccc(NC(=O)C3CC3)cc2OC[C@@H](C)N(Cc2ccncc2)C[C@H]1C	2	-46[16.7 µM]	/	4	/	/
C[C@H]1CN(C)C(=O)c2cccc(N(S(C)(=O)=O)S(C)(=O)=O)c2O[C@H]1CN(C)C(=O)OC(C)(C)C	-1	/	/	/	/	/
O=C(C[C@H]1C/C=C\CC[C@H](Cc2ccc(F)cc2)C(=O)O[C@@H](c2ccccc2)CNC1=O)N[C@@H](CO)Cc1ccccc1	/	/	14	1	?	/
Cc1onc(-c2ccc(Cl)cc2)c1-c1ccnc(SCC(=O)Nc2cc(Cl)cc(Cl)c2)n1	/	75*	5	/	-8	/
Cc1n[nH]c(C)c1Sc1ccccc1N=Cc1cc(Cl)cc([N+](=O)[O-])c1O	/	/	-2	13	51*	1
C[C@H](CO)N1C[C@H](C)[C@@H](CN(C)Cc2ccc(Cl)c(Cl)c2)OCCCC[C@H](C)Oc2ccc(NS(=O)(=O)c3ccc(F)cc3)cc2C1=O	-13	78*[16.7 µM]	/	0	/	-3[16.7 µM]
COc1ccccc1C(=O)Nc1ccc2c(c1)C(=O)N(C)C[C@H](OC)[C@@H](C)CN(CC1CC1)[C@@H](C)CO2	-11	3[16.7 µM]	/	96*	/	/
C/C=C/c1ccc(OCCN2C(=O)NC(C)(C)C2=O)c(OC)c1	44*	/	41	7	-7	1
O=C(c1ccccc1)N1CCSc2sccc2C1=O	30	66*	-5	1	-1	-1
CC[C@@]12C(=O)N(c3cccc(F)c3)C(=O)N1[C@H](c1ccc(Cl)cc1)[C@@H]1C(=O)N(C3CCCCC3)C(=O)[C@@H]12	3	95*	4	3	-10	/
COC(=O)[C@H](C)NC(=O)Nc1ccc(S(N)(=O)=O)cc1	/	/	-3	0	0	1
C[C@@H]1CCCCO[C@H](CN(C)S(=O)(=O)c2ccccc2)[C@H](C)CN([C@@H](C)CO)C(=O)c2cc(NC(=O)CCC(F)(F)F)ccc2O1	-15	-57[16.7 µM]	/	0	/	9[16.7 µM]
COC(=O)C(CC#Cc1ccc2c(c1)[C@]1(C(=O)N2)[C@H](c2ccccc2OCCO)N2[C@H](c3ccccc3)[C@H](c3ccccc3)OC(=O)[C@H]2[C@@H]1C(=O)N1CCCCCCC1)C(=O)OC	/	7[16.7 µM]	/	0	/	/
CC(C)CC(=O)NC(=S)Nc1ccc(S(=O)(=O)NC(C)(C)C)cc1	/	38	55*	/	-9	/
Cc1ccccc1NC(=O)Nc1ccc2c(c1)C(=O)N(C)[C@H]1CC[C@H](CC(=O)NCC3CC3)O[C@H]1CO2	-7	/	/	-2	/	228*[16.7 µM]
CCOC(=O)CC1(CC)Oc2ccccc2N1S(=O)(=O)c1ccc(C)cc1 (configuration not stated)	-19	64*	/	/	/	/
C=CCn1c(O)c(N=NC(=S)Nc2ccc(OC)cc2)c2ccccc21	-10	37*	14	-1	-18	4
CC(C)N1C(=O)CC(Nc2ccc(N3CCOCC3)cc2)C1=O (configuration not stated)	/	-67	3	-3	3	183*
C=CCNc1nc(N)c([N+](=O)[O-])c(NCCO)n1	82*	2	-5	/	-1	/
COc1cc2c(cc1OC)[C@H](C)N(C(=O)NCc1ccccc1)CC2	54*	-5	-4	-5	0	-5
CCC(=O)N(C)C[C@@H]1Oc2ncc(-c3ccc(C)cc3)cc2C(=O)N([C@H](C)CO)C[C@H]1C	8	1[16.7 µM]	/	-1	/	3[16.7 µM]
CC(C)CCC(O)(CCC(C)C)C(=O)NN1CCCCC1	49*	-6	6	/	-6	-21
C[C@H]1CN([C@@H](C)CO)C(=O)c2cccc(NC(=O)c3ccncc3)c2O[C@@H]1CN(C)CC1CCCCC1	5	26[16.7 µM]	/	-9	/	91*[16.7 µM]
O=C(C[C@H]1CC[C@@H]2[C@H](COC[C@H](O)CN2Cc2ccc3c(c2)OCO3)O1)Nc1ccc(-c2ccccc2)cc1	-10	-8[16.7 µM]	/	0	/	-4[16.7 µM]
SMILES	GSIS activator	HIV Env fusion	Rtt109 Vps75	Cneo AK release	dFosB activator	miR-122 sensor
CN1C(=O)C2(c3ccccc31)N(C)CC(c1ccccn1)C21SC(=S)N(Cc2ccco2)C1=O (configuration not stated)	/	32	5	-4	-4	1
COCC#Cc1ccc2c(c1)O[C@@H](CN(C)C(=O)CC1CC1)[C@@H](C)CN([C@@H](C)CO)S2(=O)=O	29	11[16.7 µM]	/	-3	/	1[16.7 µM]
COc1ccc(Cc2nnc(-c3ccccc3)o2)cc1	46*	-37	-1	/	-2	4
O=c1[nH]c(=O)n(C2OC(CO)C(O)C2O)cc1F (configuration not stated)	/	/	-3	/	5	7
CCN(C[C@H]1N[C@@](C)(C(=O)OC)[C@H]2C(=O)N(Cc3ccccc3)C(=O)[C@@H]12)S(=O)(=O)c1ccc(C)cc1	-13	69*	1	3	-8	/
O=C(Nc1ccc(Cl)c([N+](=O)[O-])c1)c1ccco1	5	-8	-2	112*	5	-2
COCC(=O)Nc1ccc2c(c1)[C@H]1C[C@@H](CC(=O)N3CCc4ccccc4C3)O[C@@H](CO)[C@H]1O2	0	/	/	-1	/	-1[16.7 µM]
Cc1noc(C)c1NC(=O)Nc1ccc2c(c1)C(=O)N([C@@H](C)CO)C[C@@H](C)[C@H](CN(C)C(=O)Nc1ccc(C(F)(F)F)cc1)O2	-2	/	/	45	/	5[16.7 µM]
Cc1ccc(S(=O)(=O)N2C[C@@H]3CCCC[C@@H]3[C@@H](C)[C@H]2c2cn(Cc3ccccc3)c3ccccc23)cc1	/	63*	-8	0	-10	/
C[C@@H]1CCCCO[C@@H](CN(C)C(=O)Nc2ccc(C(F)(F)F)cc2)[C@H](C)CN([C@H](C)CO)C(=O)c2cc(NS(=O)(=O)c3ccc(F)cc3)ccc2O1	7	-78[16.7 µM]	/	-1	/	-8[16.7 µM]
O=C(NN(Cc1ccccc1)Cc1ccccc1)c1ccccc1	49*	/	-8	-2	-2	-3
Cc1ccc(-c2cc(C(=O)N/N=C/c3c[nH]c4ccccc34)n[nH]2)o1	-7	-2	/	/	-3	/
C[C@@H]1CN([C@H](C)CO)C(=O)c2cc(NC(=O)Nc3ccc4c(c3)OCO4)ccc2O[C@@H]1CN(C)Cc1ccc(Oc2ccccc2)cc1	-15	-1[16.7 µM]	/	3	/	4[16.7 µM]
CCN1C(=NCCc2ccccn2)N[C@@H](c2cccc(C(F)(F)F)c2)C(C(=O)OC)=C1C	-14	-9	0	12	-5	-2
CCc1ccccc1NC(=O)CN1CCN(C(=O)CNC(=O)Cc2cccc3ccccc23)CC1	/	/	-4	0	-10	2
O=S(=O)(Nc1ccc2ccccc2c1)c1ccccc1	-23	-1	-5	/	-2	170*
Cn1cccc1C(=O)OCC(=O)NCCc1ccc(S(N)(=O)=O)cc1	4	72*	-2	-17	2	/
